Measurements: ChEMBL document CHEMBL4000179, “An Orally Active Bradykinin B1 Receptor Antagonist Engineered as a Bifunctional Chimera of Sunflower Trypsin Inhibitor” (J Med Chem, 2017)
The source made the active and inactive calls. The rule behind the calls is not given here. Where a SMILES comes first, the peptide text is derived from it. Bridges are numbered along the chain shown (N, C = ends).

Assays:
[1] = target: T1, Serine protease 1 (Bos taurus) (UniProt P00760); assay: Inhibition of bovine beta-trypsin up to 100 uM using BAPNA as substrate preincubated for 15 mins followed by substrate addition measured over 60 mins by spectrometric method
T1 sequence (whole entry): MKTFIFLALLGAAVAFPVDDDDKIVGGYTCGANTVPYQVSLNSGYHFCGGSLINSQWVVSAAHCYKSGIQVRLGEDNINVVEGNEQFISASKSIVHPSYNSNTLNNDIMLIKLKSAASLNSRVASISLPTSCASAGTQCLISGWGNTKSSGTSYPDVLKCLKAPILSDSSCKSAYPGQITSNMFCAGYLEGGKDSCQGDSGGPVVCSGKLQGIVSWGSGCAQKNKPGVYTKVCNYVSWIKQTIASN
Method in brief: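 Trypsin activity was measured at 37°C with the chromogenic substrate BAPNA (N-α-benzoyl-DL-arginine 4-nitroanilide), reading absorbance at 405 nm. […] Runs were in triplicate, reported as mean ± SD.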

[2] = tested on: HeLa; assay: Cytotoxicity against human HeLa cells up to 40 uM after 24 hrs by PrestoBlue cell viability assay; type: cell-based
[3] = Stability in pH 7 phosphate buffer at 0.1 mM at 100 degC after 6 hrs by HPLC-MS analysis; type: physicochemical; conditions: read-out: Stability
Method in brief: (§1)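 Peptides were boiled at 100 °C, exposed to hydrochloride solution, or incubated with proteases for up to 6 h. Integrity was determined by HPLC and MS.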

[4] = Stability in 0.2 M aqueous HCl after 6 hrs by HPLC-MS analysis; type: physicochemical; conditions: read-out: Stability; method in brief: as §1
[5] = Stability of the compound assessed as trypsin (unknown origin)-mediated compound degradation at enzyme to peptide ratio of 1:50 after 6 hrs by HPLC-MS analysis; type: ADME; conditions: human; method in brief: as §1
[6] = Stability of the compound assessed as pepsin (unknown origin)-mediated compound degradation at enzyme to peptide ratio of 1:50 after 6 hrs by HPLC-MS analysis; type: ADME; conditions: human; for Stability: 6 h; method in brief: as §1
[7] = Metabolic stability in human serum assessed as parent compound remaining after 6 hrs by UPLC method; type: ADME, cell-free; conditions: read-out: Stability
Method in brief: (§2)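 Peptides were incubated in human serum for up to 6 h, sampled at time points, and the intact fraction was expressed relative to 0 h. Runs were in triplicate, reported as mean ± SD.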

[8] = target: T2, B1 bradykinin receptor (Homo sapiens, UniProt P46663); assay: Antagonist activity against bradykinin B1 receptor in human HeLa cells assessed as inhibition of Des-Arg9-BK-induced increase in intracellular Ca2+ level by Fluro-4 direct calcium dye based fluorescence assay; type: functional, cell-based
T2 sequence (P46663 whole entry): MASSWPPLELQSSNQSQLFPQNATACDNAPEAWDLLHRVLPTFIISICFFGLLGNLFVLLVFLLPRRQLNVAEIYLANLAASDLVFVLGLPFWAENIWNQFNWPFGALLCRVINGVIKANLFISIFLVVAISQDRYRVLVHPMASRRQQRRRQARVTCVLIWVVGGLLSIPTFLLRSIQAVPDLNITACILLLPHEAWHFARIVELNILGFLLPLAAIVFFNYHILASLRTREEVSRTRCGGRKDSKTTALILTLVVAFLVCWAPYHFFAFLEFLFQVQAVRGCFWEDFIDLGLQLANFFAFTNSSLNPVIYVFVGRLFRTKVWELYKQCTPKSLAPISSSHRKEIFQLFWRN
Method in brief: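 HeLa cells were pre-loaded with fluo-4 Direct dye and pretreated with peptide at 0 to 10 µM. B1 agonist des-Arg9-BK (100 nM) was then added to raise intracellular Ca2+, read as fluorescence change.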

[9] = tested on: Mus musculus; assay: Analgesic activity in ICR mouse assessed as increase in pain response latency at 0.3 to 10 mg/kg administered through oral gavage 30 mins prior to test by hot plate assay relative to control; type: functional
Method in brief: (§3)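 Mouse hot plate test with hind paw-licking as the nociceptive end point. Peptides were given i.p. or p.o. at several doses, with phosphate-buffered saline as the control. Response latency was compared with each animal's baseline latency and expressed as percent increment in response time.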

[10] = tested on: Mus musculus; assay: Analgesic activity in ICR mouse assessed as increase in pain response latency at 1 mg/kg,ip measured after 10 mins by hot plate assay relative to control; type: functional; method in brief: as §3
[11] = tested on: Serum; assay: Metabolic stability in human serum after 2 hrs by UPLC method; type: ADME, cell-free; method in brief: as §2
[12] = tested on: Mus musculus; assay: Analgesic activity in ICR mouse assessed as increase in pain response latency at 0.03 to 1 mg/kg,ip measured after 10 mins by hot plate assay relative to control; type: functional, organism-based; method in brief: as §3
[13] = Drug uptake in ICR mouse serum at 10 mg/kg, po after 4 hrs; type: ADME, organism-based; conditions: read-out: Drug uptake
Method in brief: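 Peptide was given orally at 10 mg/kg, and its serum concentration was measured 4 h later.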

[14] = target: T3, Serine protease 1 (Bos taurus, UniProt P00760); assay: Inhibition of bovine beta-trypsin using BAPNA as substrate preincubated for 15 mins followed by substrate addition measured over 60 mins by Dixon plot analysis
T3 sequence (P00760 whole entry): T1 sequence (whole entry)

[15] = tested on: Mus musculus; assay: Analgesic activity in ICR mouse assessed as increase in pain response latency at 10 mg/kg administered through oral gavage 30 mins prior to test by hot plate assay relative to control; type: functional; method in brief: as §3

Row | inhibition [1] | remaining at 6 h, 100 µM [3] | remaining at 6 h [4] | Stability [5] | Stability [6] | remaining at 6 h [7] | IC50 [8] | metabolised at 6 h ([6]; pepsin, read-out: Drug degradation) | Stability [11] | concentration at 4 h [13] | Ki [14] | Compound | Activity [2] | Activity [9] | Activity [10] | Activity [12] | Activity [15]
1 | Active | > 80% | > 80% | Unstable | Unstable | – | – | – | – | – | – | CC[C@H](C)[C@@H]1NC(=O)[C@@H]2CCCN2C(=O)[C@@H]2CCCN2C(=O)[C@H]([C@@H](C)CC)NC(=O)[C@H](CO)NC(=O)[C@H](CCCCN)NC(=O)[C@H]([C@@H](C)O)NC(=O)[C@@H](N)CSSC[C@@H](C(=O)N[C@@H](CCCCN)C(=O)N[C@@H](CCCNC(=N)N)C(=O)N2CCC[C@H]2C(=O)N2CCC[C@H]2C(=O)NCC(=O)N[C@@H](Cc2ccccc2)C(=O)N[C@@H](CO)C(=O)N2CCC[C@H]2C(=O)N[C@@H](CC(C)C)C(=O)O)NC1=O (H-CTKSIPPICKRPPGFSPL-OH; disulfide 1-9) | Non-Toxic | – | – | – | –
2 | inactive | > 80% | > 80% | Unstable | Stable | > 90% | 4.04 µM | – | – | – | – | CC(C)C[C@@H]1NC(=O)[C@@H]2CCCN2C(=O)[C@H](CO)NC(=O)[C@H](Cc2ccccc2)NC(=O)CNC(=O)[C@@H]2CCCN2C(=O)[C@@H]2CCCN2C(=O)[C@H](CCCNC(=N)N)NC(=O)[C@H](CCCCN)NC(=O)[C@@H]2CSSC[C@H](NC1=O)C(=O)N[C@@H](Cc1ccccc1)C(=O)N1CCC[C@H]1C(=O)N[C@@H](CC(=O)O)C(=O)NCC(=O)N[C@@H](CCCNC(=N)N)C(=O)N2 (cyclo(CFPDGRCKRPPGFSPL); disulfide 1-7) | Non-Toxic | – | – | – | –
3 | – | > 80% | > 80% | Stable | – | – | – | > 50% | Unstable | – | – | CC(C)C[C@H](NC(=O)[C@@H]1CCCN1C(=O)[C@H](CO)NC(=O)[C@H](Cc1ccccc1)NC(=O)CNC(=O)[C@@H]1CCCN1C(=O)[C@@H]1CCCN1C(=O)[C@H](CCCN=C(N)N)NC(=O)[C@@H](N)CCCCN)C(=O)O | Non-Toxic | <10% | 201% | – | –
4 | Active | > 80% | > 80% | – | – | – | – | – | – | – | – | CC[C@H](C)[C@@H]1NC(=O)[C@@H]2CCCN2C(=O)[C@@H]2CCCN2C(=O)[C@H]([C@@H](C)CC)NC(=O)[C@H](CO)NC(=O)[C@H](CCCCN)NC(=O)[C@H]([C@@H](C)O)NC(=O)[C@@H]2CSSC[C@H](NC1=O)C(=O)N[C@@H](Cc1ccccc1)C(=O)N1CCC[C@H]1C(=O)N[C@@H](CC(=O)O)C(=O)NCC(=O)N[C@@H](CCCNC(=N)N)C(=O)N2 | Non-Toxic | inactive | – | inactive | –
5 | Active | > 80% | > 80% | Stable | Stable | > 90% | 2 µM | – | – | 11.5 µM | 5.12 nM | CC[C@H](C)[C@@H]1NC(=O)[C@@H]2CCCN2C(=O)[C@@H]2CCCN2C(=O)[C@H]([C@@H](C)CC)NC(=O)[C@H](CO)NC(=O)[C@H](CCCCN)NC(=O)[C@H]([C@@H](C)O)NC(=O)[C@@H]2CSSC[C@H](NC1=O)C(=O)N[C@@H](CCCCN)C(=O)N[C@@H](CCCNC(=N)N)C(=O)N1CCC[C@H]1C(=O)N1CCC[C@H]1C(=O)NCC(=O)N[C@@H](Cc1ccccc1)C(=O)N[C@@H](CO)C(=O)N1CCC[C@H]1C(=O)N[C@@H](CC(C)C)C(=O)N2 (cyclo(CKRPPGFSPLCTKSIPPI); disulfide 1-11) | Non-Toxic | – | 125% | – | 71%
6 | – | > 80% | > 80% | Unstable | Unstable | – | – | – | – | – | – | CC(C)C[C@@H]1NC(=O)[C@@H]2CCCN2C(=O)[C@H](CO)NC(=O)[C@H](Cc2ccccc2)NC(=O)CNC(=O)[C@@H]2CCCN2C(=O)[C@@H]2CCCN2C(=O)[C@H](CCCNC(=N)N)NC(=O)[C@H](CCCCN)NC(=O)[C@@H](NC(=O)[C@H](CCCNC(=N)N)NC(=O)CN)CSSC[C@@H](C(=O)N[C@@H](Cc2ccccc2)C(=O)N2CCC[C@H]2C(=O)N[C@@H](CC(=O)O)C(=O)O)NC1=O (H-GRCKRPPGFSPLCFPD-OH; disulfide 3-13) | Non-Toxic | – | – | – | –
